Measurements published in ChEMBL document CHEMBL4819034, “Tricyclic-Carbocyclic RORγt Inverse Agonists-Discovery of BMS-986313” (J Med Chem, 2021).

Assays:
[1] = Metabolic stability in rat liver microsomes assessed as parent compound remaining; assay type: ADME, Microsome
Method in brief: (§1)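 Test compound at 0.5 μM initial concentration incubated with human, mouse or rat liver microsomes (protein 1 mg/mL). Metabolic stability reported as percent of parent compound remaining after incubation.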

[2] = Metabolic stability in human liver microsomes assessed as parent compound remaining; assay type: ADME, Microsome; method in brief: as §1
[3] = Metabolic stability in mouse liver microsomes assessed as parent compound remaining; assay type: ADME, Microsome; method in brief: as §1
[4] = target: T1, Nuclear receptor ROR-gamma (Homo sapiens, UniProt P51449); test: Inverse agonist activity at RORgammat in CD3 and CD28-stimulated human whole blood assessed as suppression of IL17 preincubated for 1 hr followed by CD3 and CD28 stimulation measured after 20 hrs by AlphaLISA method; assay type: tissue-based
T1 sequence (P51449 whole entry): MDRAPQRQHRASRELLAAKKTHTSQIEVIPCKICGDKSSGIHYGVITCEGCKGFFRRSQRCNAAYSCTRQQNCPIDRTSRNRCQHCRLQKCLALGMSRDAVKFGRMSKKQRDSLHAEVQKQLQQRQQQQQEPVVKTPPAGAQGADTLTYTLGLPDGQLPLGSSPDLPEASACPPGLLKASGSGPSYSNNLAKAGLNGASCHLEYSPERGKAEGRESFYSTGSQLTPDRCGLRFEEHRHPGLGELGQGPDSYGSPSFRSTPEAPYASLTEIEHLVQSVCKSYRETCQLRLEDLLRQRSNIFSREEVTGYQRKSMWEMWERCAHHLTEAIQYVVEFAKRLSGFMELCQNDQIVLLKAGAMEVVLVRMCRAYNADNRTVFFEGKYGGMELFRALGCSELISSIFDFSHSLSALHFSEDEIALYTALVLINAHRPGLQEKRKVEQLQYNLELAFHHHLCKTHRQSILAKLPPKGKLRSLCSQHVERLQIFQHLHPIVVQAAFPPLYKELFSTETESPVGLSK

[5] = target: T1, Nuclear receptor ROR-gamma; test: Inverse agonist activity at recombinant full-length human Gal4-fused RORgammat expressed in human Jurkat cells incubated for 18 hrs by steady-glo luciferase reporter gene assay; assay type: cell-based
[6] = Half life in rat liver microsomes; assay type: ADME, Microsome
Method in brief: (§2)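 Liver microsome half-life (min) measured in human, mouse, rat, dog and cyno liver microsomes.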

[7] = Half life in dog liver microsomes; assay type: ADME, Canis lupus familiaris, Microsome; method in brief: as §2
[8] = Half life in mouse liver microsomes; assay type: ADME, Microsome; method in brief: as §2
[9] = Half life in human liver microsomes; assay type: ADME, Microsome; method in brief: as §2
[10] = Half life in cynomolgus monkey liver microsomes; assay type: ADME, Macaca fascicularis, Microsome; method in brief: as §2
[11] = Permeability across apical to basolateral membrane in human Caco-2 cells; assay type: ADME, cell-based; settings: read-out: permeability
Method in brief: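 Caco-2 monolayer permeability, apical-to-basolateral direction (Pc, nm/s). An efflux ratio is also reported.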

| Structure (SMILES) | Stabilty [1] [%] | Stabilty [2] [%] | Stabilty [3] [%] | other results |
| --- | --- | --- | --- | --- |
| CNC(=O)N[C@@H]1CC[C@@]2(S(=O)(=O)c3ccc(F)cc3)c3ccc(C(F)(C(F)(F)F)C(F)(F)F)cc3CC[C@@H]12 | 10 | 40 | 32 |  |
| CC(C)(O)CNC(=O)N[C@@H]1CC[C@@]2(S(=O)(=O)c3ccc(F)cc3)c3ccc(C(F)(C(F)(F)F)C(F)(F)F)cc3CC[C@@H]12 | 42 | 54 |  |  |
| CS(=O)(=O)N[C@@H]1CC[C@@]2(S(=O)(=O)c3ccc(F)cc3)c3ccc(C(F)(C(F)(F)F)C(F)(F)F)cc3CC[C@@H]12 |  |  |  | EC50 [4]: 157 nM; EC50 [5]: 7.3 nM |
| C[C@@H](O)C(=O)N[C@@H]1CC[C@@]2(S(=O)(=O)c3ccc(F)cc3)c3ccc(C(F)(C(F)(F)F)C(F)(F)F)cc3CC[C@@H]12 | 14 | 71 | 70 |  |
| [2H]C([2H])([2H])N1C(=O)C(O)CC1C(=O)N[C@@H]1CC[C@@]2(S(=O)(=O)c3ccc(F)cc3)c3ccc(C(F)(C(F)(F)F)C(F)(F)F)cc3CC[C@@H]12 (single isomer, unassigned) | 100 | 99 | 100 | EC50 [4]: 134 nM; EC50 [5]: 12.3 nM |
| CC(=O)N1CCC(C(=O)N[C@@H]2CC[C@@]3(S(=O)(=O)c4ccc(F)cc4)c4ccc(C(F)(C(F)(F)F)C(F)(F)F)cc4CC[C@@H]23)CC1 | 100 | 61 | 67 |  |
| O=C(NCCO)N[C@@H]1CC[C@@]2(S(=O)(=O)c3ccc(F)cc3)c3ccc(C(F)(C(F)(F)F)C(F)(F)F)cc3CC[C@@H]12 | 41 | 97 | 93 |  |
| CC(C)(O)CC(=O)N[C@@H]1CC[C@@]2(S(=O)(=O)c3ccc(F)cc3)c3ccc(C(F)(C(F)(F)F)C(F)(F)F)cc3CC[C@@H]12 | 90 | 97 | 86 |  |
| O=C(N[C@@H]1CC[C@@]2(S(=O)(=O)c3ccc(F)cc3)c3ccc(C(F)(C(F)(F)F)C(F)(F)F)cc3CC[C@@H]12)C1(O)CCOCC1 | 66 | 100 | 75 |  |
| O=C(CO)N[C@@H]1CC[C@@]2(S(=O)(=O)c3ccc(F)cc3)c3ccc(C(F)(C(F)(F)F)C(F)(F)F)cc3CC[C@@H]12 | 34 | 82 | 65 |  |
| CC(C)(O)CNC(=O)[C@@H]1CC[C@@]2(S(=O)(=O)c3ccc(F)cc3)c3ccc(C(F)(C(F)(F)F)C(F)(F)F)cc3CC[C@@H]12 |  |  |  | half-life [6]: 18 min; half-life [7]: 27 min |
| [2H]C([2H])([2H])N1C(=O)C(F)CC1C(=O)N[C@@H]1CC[C@@]2(S(=O)(=O)c3ccc(F)cc3)c3ccc(C(F)(C(F)(F)F)C(F)(F)F)cc3CC[C@@H]12 (single isomer, unassigned) | 100 | 100 | 86 | half-life [8]: 38 min; half-life [9]: 46 min; half-life [6]: 56 min; half-life [10]: 24 min; Papp A→B [11]: 9.2 ×10⁻⁶ cm/s; half-life [7]: 120 min |
| CN(C(=O)C(C)(C)O)[C@@H]1CC[C@@]2(S(=O)(=O)c3ccc(F)cc3)c3ccc(C(F)(C(F)(F)F)C(F)(F)F)cc3CC[C@@H]12 |  |  |  | EC50 [4]: 2730 nM; EC50 [5]: 45 nM |
| CC(C)(C(=O)N[C@@H]1CC[C@@]2(S(=O)(=O)c3ccc(F)cc3)c3ccc(C(F)(C(F)(F)F)C(F)(F)F)cc3CC[C@@H]12)N1CCNCC1 | 97 | 74 | 78 | EC50 [5]: 63 nM |
| O=C(N[C@@H]1CC[C@@]2(S(=O)(=O)c3ccc(F)cc3)c3ccc(C(F)(C(F)(F)F)C(F)(F)F)cc3CC[C@@H]12)C1(O)CCCCC1 | 22 | 50 | 56 |  |
| CC(C)(N)CC(=O)N[C@@H]1CC[C@@]2(S(=O)(=O)c3ccc(F)cc3)c3ccc(C(F)(C(F)(F)F)C(F)(F)F)cc3CC[C@@H]12 | 89 | 98 | 85 |  |
| O=C(N[C@@H]1CC[C@@]2(S(=O)(=O)c3ccc(F)cc3)c3ccc(C(F)(C(F)(F)F)C(F)(F)F)cc3CC[C@@H]12)C1(O)CCNCC1 | 83 | 100 | 88 |  |
| CC(C)(C(=O)N[C@@H]1CC[C@@]2(S(=O)(=O)c3ccc(F)cc3)c3ccc(C(F)(C(F)(F)F)C(F)(F)F)cc3CC[C@@H]12)N1CCOCC1 | 0.4 | 0.3 | 0.3 |  |
| CC(=O)NCC(=O)N[C@@H]1CC[C@@]2(S(=O)(=O)c3ccc(F)cc3)c3ccc(C(F)(C(F)(F)F)C(F)(F)F)cc3CC[C@@H]12 | 10 | 100 | 93 |  |
| CC(C)(N)C(=O)N[C@@H]1CC[C@@]2(S(=O)(=O)c3ccc(F)cc3)c3ccc(C(F)(C(F)(F)F)C(F)(F)F)cc3CC[C@@H]12 | 100 | 80 | 100 | EC50 [4]: 164 nM; EC50 [5]: 30 nM |
| CC(=O)N[C@@H]1CC[C@@]2(S(=O)(=O)c3ccc(F)cc3)c3ccc(C(F)(C(F)(F)F)C(F)(F)F)cc3CC[C@@H]12 | 100 |  | 90 |  |
